These results are taken from ChEMBL document CHEMBL1131378, “Synthesis and endectocidal activity of novel 1-(arylsulfonyl)-1-[(trifluoromethyl)sulfonyl]methane derivatives” (J Med Chem, 1998).

The logP is a log measure of how a compound divides between an organic and an aqueous phase. Read a high logP as a more lipophilic compound. The pKa is the pH at which an ionisable group is half protonated. A higher pKa goes with a weaker acid or stronger base. As usually defined, the IC50 is the concentration that inhibits the measured activity by half. Lower therefore signals greater potency.

Data set [1] is described as follows: Partition coefficient (logP) (HPLC). The format is physicochemical. Particulars: octanol/water. In outline:
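Partition coefficient measured chromatographically.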

A short description of data set [2]: The pKa value in aqueous solution. The data set is classed as physicochemical. In outline:
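pKa measured in aqueous solution.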

Data set [3] relates to Haemonchus contortus. The experiment in a line: Compound was tested for % reduction of Haemonchus contortus worms in sheep dosed at 10 mg/kg by single ir injection. The data set is classed as functional. In outline:
(§1)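 Lambs with baseline fecal egg counts on days 26–28 postinoculation randomised to groups and held in individual metabolism crates. A single 10 mg/kg BW intraruminal dose was given in PEG 200. Fecal EPG was measured daily. Total H. contortus worm counts were used to calculate % reduction as (TWC control − TWC treated)/TWC control × 100, against untreated controls.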

The subject of data set [4] is Haemonchus contortus. The experiment in a line: The compound was tested for % reduction of Haemonchus contortus worms in gerbils dosed at 25 mg/kg. The data set is classed as functional. In outline:
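Mongolian gerbils infected with H. contortus received one oral gavage at 25 mg/kg BW in DMSO/H2O. Untreated infected gerbils served as negative controls and levamisole-dosed gerbils as positive controls, three per group. Stomachs and contents were vortexed in saline, incubated at 35 °C for at least 1 h and stained with iodine. Worms were counted per gerbil and % reduction taken against the mean of infected untreated controls.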

Data set [5] can be described thus: (§2) Number of days posttreated in which >90% mortality of ASF was seen following exposure of insects to serum from sheep treated with 10 mg/kg of BW of compound by single ir injection. The format is functional. In outline:
(§3)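 Parasitized sheep (two per compound) received a single intraruminal injection at 10 mg/kg BW in PEG 200. Blood was drawn daily for 14 days and left about 24 h to separate. Serum-soaked dental wicks were exposed to adult stable flies for 48 h, with mortality compared to a serum-only control. Days posttreatment giving >90% mortality were counted.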

The species entered for data set [6] is Rattus norvegicus. The experiment in a line: Uncoupler concentration that reduced the respiratory control index by 50% of coupled rat liver mitochondria. The data set is classed as functional.
Data set [7] relates to Stomoxys calcitrans. The experiment in a line: Insecticidal property against Stomoxys calcitrans measured as lowest concentration in bovine serum vs adult stable fly giving > 90% mortality. The data set is classed as functional. In outline:
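Serum titrated with compound from 100 ppm downward was soaked into dental wicks and placed in dishes with 10 chilled adult stable flies. Kept about 48 h at about 25 °C and 75–85% humidity. Percent mortality was scored at 24 and 48 h against a wick with control serum only.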

Data set [8] has as its system Haemonchus contortus. The experiment in a line: The compound was tested for % Reduction of Haemonchus contortus worms in sheep dosed at 10 mg/kg by single ir injection. The format is functional. In outline:
as §1

In data set [9] the test system is Stomoxys calcitrans. The data set is described as §2. The data set is classed as functional. In outline:
as §3

`CC(S(=O)(=O)c1ccc(OC(F)(F)F)cc1)S(=O)(=O)C(F)(F)F` (stereo not drawn): the logP in data set [1] was 3. Moreover, the pKa in data set [2] was determined as 6.2. Further, the Reduction in data set [3] and in [4] was 100% throughout. In data set [5], this molecule yielded a Days of 6. In addition, the IC50 in data set [6] was found to be 710 µM. Moreover, the ASF in data set [7] was 25 p.p.m.

As to `Cc1ccc(S(=O)(=O)CS(=O)(=O)C(F)(F)F)cc1`, in data set [7], the ASF is given as more than 100 p.p.m. `O=S(=O)(CS(=O)(=O)C(F)(F)F)c1ccc(Cl)cc1Cl`: in data set [7], the ASF is more than 100 p.p.m.

Turning to `CCC(S(=O)(=O)c1ccc(Cl)cc1)S(=O)(=O)C(F)(F)F` (stereo not drawn), the ASF in [7] is on record as 50 p.p.m.

`O=S(=O)(c1ccc(OC(F)(F)F)cc1)C(CSc1ccc(OC(F)(F)F)cc1)S(=O)(=O)C(F)(F)F` (stereo not drawn): in [7], the ASF is 50 p.p.m. Regarding `CSC(S(=O)(=O)c1ccc(Cl)cc1)S(=O)(=O)C(F)(F)F` (stereo not drawn), in data set [7], the ASF is listed as more than 100 p.p.m. The same measure, in the same setting: the value for `O=S(=O)(CS(=O)(=O)C(F)(F)F)c1cc(C(F)(F)F)cc(C(F)(F)F)c1` was 50 p.p.m. On to `O=S(=O)(CS(=O)(=O)C(F)(F)F)c1ccc(Cl)c(Cl)c1`, for which the logP in data set [1] was determined as 1.7. The pKa in data set [2] is 4. The Reduction in data set [8] and in data set [4] was 100% throughout. Besides, the Days in [9] came to 1. Also, the midpoint of inhibition in data set [6], the IC50, lay at 3990 µM. Further, the ASF in data set [7] is reported as more than 100 p.p.m. As for `O=S(=O)(c1ccc(OC(F)(F)F)cc1)C(CSc1ccc(F)cc1)S(=O)(=O)C(F)(F)F` (stereo not drawn), the Reduction in data set [3] and in [4] was 100% in each case. Moreover, in data set [5], the Days worked out at 6. Further, in data set [7], the ASF amounted to 50 p.p.m. With `O=S(=O)(CS(=O)(=O)C(F)(F)F)c1ccccc1`, the ASF in [7] turned out to be 50 p.p.m. Still for that read-out and setting: the value for `O=S(=O)(c1ccc(Cl)c(Cl)c1)C(Cc1ccc(C(F)(F)F)cc1)S(=O)(=O)C(F)(F)F` (stereo not drawn) was 100 p.p.m; that for `O=S(=O)(CS(=O)(=O)C(F)(F)C(F)(F)C(F)(F)C(F)(F)F)c1ccc(OC(F)(F)F)cc1` was 25 p.p.m. Take `O=S(=O)(CS(=O)(=O)C(F)(F)F)c1ccc(SC(F)(F)C(F)F)c(Cl)c1`: the ASF in data set [7] is on record as more than 100 p.p.m. In the case of `O=S(=O)(CS(=O)(=O)C(F)(F)F)c1ccc(NS(=O)(=O)C(F)(F)F)cc1`, the ASF in data set [7] is listed as 100 p.p.m. Take `CC(C)(C)c1ccc(S(=O)(=O)CS(=O)(=O)C(F)(F)F)cc1`: the logP in data set [1] was 2.4. Moreover, the pKa in data set [2] is 5.1. The molecule further came in with an IC50 in data set [6] of 2800 µM. Besides, the ASF in data set [7] is listed as more than 100 p.p.m. With `O=S(=O)(CS(=O)(=O)C(F)(F)F)c1ccc(F)cc1`, the logP in data set [1] was 1.3. Further, the pKa in data set [2] was found to be 4.6. For the same molecule, in [6], it took 3150 µM to reach half-maximal inhibition (IC50). For the same molecule, the ASF in data set [7] is 100 p.p.m. For the molecule `O=S(=O)(CS(=O)(=O)C(F)(F)F)c1ccc(OC(F)(F)F)cc1`, the logP in [1] was found to be 2.2. The same molecule registered a pKa in data set [2] of 4.1. In addition, the Reduction in data set [3] and in [4] was 100% each time. Besides, in data set [5], the Days was 10. The same molecule registered an IC50 in data set [6] of 2950 µM. Also, the ASF in data set [7] was found to be 25 p.p.m. As for `FC(F)(F)Oc1ccc(SCSC(F)(F)F)cc1`, the ASF in data set [7] is listed as more than 100 p.p.m. As for `CC(S(=O)(=O)c1ccc(Cl)c(Cl)c1)S(=O)(=O)C(F)(F)F` (stereo not drawn), the ASF in data set [7] came to 25 p.p.m. On the same count and under the same terms, next, `O=S(=O)(CS(=O)(=O)C(F)(F)F)c1cccc(C(F)(F)F)c1`: more than 100 p.p.m; `O=S(=O)(CS(=O)(=O)C(F)(F)F)c1ccc(SC(F)(F)C(F)F)cc1`: more than 100 p.p.m. Consider `O=S(=O)(CS(=O)(=O)C(F)(F)F)c1ccc(F)c(Cl)c1`, for which the ASF in data set [7] turned out to be 100 p.p.m. Consider `O=S(=O)(c1ccc(OC(F)(F)F)cc1)C(CSc1cccc(F)c1)S(=O)(=O)C(F)(F)F` (stereo not drawn), for which the ASF in [7] came out at 50 p.p.m. The molecule `O=S(=O)(CS(=O)(=O)C(F)(F)F)c1ccc(Cl)cc1` displayed a logP in data set [1] of 1.9. In [2], this molecule returned a pKa of 4.4. The Reduction in data set [8] and in [4] was 100% throughout. Also, in data set [9], the Days is reported as 3. Besides, in [6], 4000 µM corresponded to half-maximal inhibition (IC50). Besides, the ASF in [7] turned out to be 50 p.p.m. For the molecule `O=S(=O)(CS(=O)(=O)C(F)(F)F)c1ccc(C(F)(F)F)cc1`, the logP in [1] came out at 1. In data set [2], this molecule yielded a pKa of 4. In addition, the Reduction in [3] and in data set [4] was 100% each time. The same molecule gave a Days in [5] of 0. Half-maximal inhibition in [6] (IC50) required 5400 µM. Besides, the ASF in [7] came to 50 p.p.m.

Consider `CC(C)(C)Sc1ccc(S(=O)(=O)CS(=O)(=O)C(F)(F)F)cc1`, for which the ASF in [7] was more than 100 p.p.m. For the molecule `O=S(=O)(CS(=O)(=O)C(F)(F)F)c1ccc(O)cc1`, the ASF in [7] was more than 100 p.p.m. As for `O=S(=O)(CS(=O)(=O)C(F)(F)F)c1c(Cl)cccc1Cl`, in data set [7], the ASF is more than 100 p.p.m. On to `CS(=O)(=O)Oc1ccc(S(=O)(=O)CS(=O)(=O)C(F)(F)F)cc1`, for which the ASF in data set [7] was more than 100 p.p.m. The same measure, in the same setting: next, `O=[N+]([O-])c1ccc(S(=O)(=O)CS(=O)(=O)C(F)(F)F)cc1`: more than 100 p.p.m; `O=S(=O)(CS(=O)(=O)C(F)(F)F)c1ccc(OS(=O)(=O)C(F)(F)F)cc1`: 100 p.p.m. Take `N#Cc1ccc(S(=O)(=O)CS(=O)(=O)C(F)(F)F)cc1`: the ASF in data set [7] was more than 100 p.p.m. On the same count and under the same terms, the value for `COc1ccc(S(=O)(=O)CS(=O)(=O)C(F)(F)F)cc1` was more than 100 p.p.m; that for `O=S(=O)(c1ccc(OC(F)(F)F)cc1)C(CSc1ccc(Cl)cc1)S(=O)(=O)C(F)(F)F` (stereo not drawn) was 50 p.p.m.

For `O=S(=O)(CS(=O)(=O)C(F)(F)F)c1ccc(Br)cc1`, the ASF in [7] was 25 p.p.m.

For `O=S(=O)(c1ccc(Cl)cc1)C(Cc1ccccc1)S(=O)(=O)C(F)(F)F` (stereo not drawn), in [7], the ASF was more than 100 p.p.m. Still for that read-out and setting: the value for `CC(S(=O)(=O)c1ccc(Cl)cc1)S(=O)(=O)C(F)(F)F` (stereo not drawn) was 50 p.p.m.

As for `O=S(=O)(c1ccc(OC(F)(F)F)cc1)C(Cl)(Cl)S(=O)(=O)C(F)(F)F`, the ASF in [7] is on record as more than 100 p.p.m. Same read-out and setting: next, `O=S(=O)(CS(=O)(=O)C(F)(F)F)c1ccccc1Cl`: more than 100 p.p.m; `O=S(=O)(CS(=O)(=O)C(F)(F)F)c1ccc(OC(F)(F)C(F)F)cc1`: 25 p.p.m. In [1], `O=[N+]([O-])c1ccc(O)c([N+](=O)[O-])c1` [2,4-DINITROPHENOL] had a logP of 1.5. Further, in data set [2], the pKa was found to be 4.6. 1000 µM corresponded to half-maximal inhibition in [6] (IC50). `Cc1cc(C(C#N)c2ccc(Cl)cc2)c(Cl)cc1NC(=O)c1cc(I)cc(I)c1O` (stereo not drawn) [CLOSANTEL] had an IC50 in data set [6] of 927 µM.
